Screening data deposited in PubChem BioAssay by Broad Institute.
E-sel inducer: E-selectin induction on HUVECs. P16581. HUVEC E-selectin immunofluorescence imaging; normalized: neutral wells 0, TNF-alpha wells 100. activation, % at 7.58 µM. 260,000 tested, 0.37% active. AID 686992;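 active = mean E-selectin-positive cell signal at least 10% of the positive control, reached in at least 60% of replicates, without over 20% cell loss; inconclusive = no rule given, readout overlaps actives, possibly toxicity-flagged; inactive = the rest, including those meeting only one limit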
Target sequence (P16581 whole entry, looked up): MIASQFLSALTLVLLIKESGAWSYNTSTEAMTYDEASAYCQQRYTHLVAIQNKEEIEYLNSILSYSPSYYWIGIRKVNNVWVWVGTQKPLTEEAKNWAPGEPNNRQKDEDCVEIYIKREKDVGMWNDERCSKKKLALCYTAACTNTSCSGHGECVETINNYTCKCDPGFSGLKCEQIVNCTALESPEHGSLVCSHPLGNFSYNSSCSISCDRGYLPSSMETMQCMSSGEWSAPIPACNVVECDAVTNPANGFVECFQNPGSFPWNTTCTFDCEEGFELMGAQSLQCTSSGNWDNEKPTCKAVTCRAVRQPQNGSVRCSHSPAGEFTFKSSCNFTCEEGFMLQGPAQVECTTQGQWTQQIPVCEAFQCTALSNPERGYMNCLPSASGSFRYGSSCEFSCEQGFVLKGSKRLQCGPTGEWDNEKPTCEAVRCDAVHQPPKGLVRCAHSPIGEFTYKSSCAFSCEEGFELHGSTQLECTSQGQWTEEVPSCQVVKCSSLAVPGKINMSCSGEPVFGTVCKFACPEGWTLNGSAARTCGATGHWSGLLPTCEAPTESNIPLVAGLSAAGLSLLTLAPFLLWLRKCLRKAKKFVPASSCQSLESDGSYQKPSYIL
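Assay system: HUVEC primary endothelial cells. Input: 3,000 HUVEC seeded per well. Doses: one compound dose added by pin transfer. Read-out basis: % PE-positive cells. Benchmarks: TNF-alpha high, DMSO low. Detection: immunofluorescence imaging. Buffer or medium: EGM-2, gelatin.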
Ecoli rRNA inh: inhibitors of bacterial rRNA selective over humanized ribosomes | E. coli WT GFP vs humanized-ribosome RFP mutants, fluorescence, 24 h; hits give low values; DMSO median 0, no signal -100 | GFP signal change (wild-type ribosome), % (no concentration beside the values) | 350,000 tested, 1.6% active;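 active = significant combined selectivity score with lowered wild-type GFP, culture density cut under 30%, mutant RFP and density less affected; inactive = any of these conditions unmet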
DENV2 CPE rescue: protects cells from dengue virus 2 cytopathic effect | DENV2-infected cells, cytopathic effect rescue, plate reader | CPE inhibition, % at 9.99 µM | 350,000 tested, 1.7% active; in the data active = CPE inhibition above about 20%, passing the limit was not always enough; inconclusive = no clear call, values can overlap the other calls; tested in BHK-21 cells
miR-122 sensor: blocks miR-122 activity in Huh7 sensor cells; 340,000 tested, 0.3% active; Huh7 miR-122 Renilla luciferase sensor, 48 h; neutral wells = 0, positive control = 100; activation (reporter increase), % at 12.5 µM; AID 602342;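 active = mean replicate activation score at least 90 and every replicate individually at or above 90; inconclusive = only one of the two criteria met; inactive = neither criterion met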;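 note: higher luciferase means less miR-122 activity so hits act as miR-122 inhibitors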
Cneo AK release: causes C. neoformans cell lysis; adenylate kinase release luminescence, 4 h; normalised: neutral wells 0, clomiphene wells 100; lysis activity, % at 15 µM; 360,000 tested, 0.2% active; AID 651654;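 active = mean lysis activity across replicates of at least 80%, whatever share of replicates individually reach that level; inactive = mean lysis activity below 80%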
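Test system: log-phase Cryptococcus neoformans yeast cells. Input: 5 × 10^6 yeast cells/mL. Medium: fresh YPD growth medium. Doses: single dose. Incubation: static 4 h at 37 °C with compound, 1 h detection. Measured by: luminescent adenylate kinase detection reagent. Read-out: signal increase indicating cell lysis. Benchmarks: Clomiphene.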
A number is an active result; – = inactive; ? = inconclusive; · = no result shown. Hits are enriched below; roughly 3.1% of the tested compounds scored in any of these assays.

SMILES	E-sel inducer	Ecoli rRNA inh	DENV2 CPE rescue	miR-122 sensor	Cneo AK release
CC(C)NC(=O)N(C)C[C@H]1OCCCC[C@H](C)Oc2ccc(NC(=O)Nc3cccc4ccccc34)cc2C(=O)N([C@H](C)CO)C[C@H]1C	·	–	·	·	·
COc1ccc(S(=O)(=O)Nc2ccc3c(c2)C(=O)N([C@@H](C)CO)C[C@@H](C)[C@@H](CN(C)Cc2ccncc2)OCCCC[C@H](C)O3)cc1	–	–	37	–	–
C[C@@H]1CCCCO[C@@H](CN(C)S(=O)(=O)c2cn(C)cn2)[C@@H](C)CN([C@H](C)CO)C(=O)c2cc(NS(=O)(=O)c3ccc(Cl)cc3)ccc2O1	–	–	37	–	–
COCCNC(=O)C[C@H]1C=C[C@H](NC(=O)NC2CCCC2)[C@H](CO)O1	–	–	–	·	–
CCCC[C@@H]1CNC(=O)C(=O)N1CCCCC1CCCCC1	–	·	42	·	·
CC(C)N1CC2(CC(c3ccccc3C(F)(F)F)=NO2)CN1C(=O)c1ccc(C(C)(C)C)cc1 (centres undefined)	–	–	–	–	·
C[C@@H]1CN([C@H](C)CO)C(=O)Cc2cc(NC(=O)CCN3CCOCC3)ccc2O[C@H]1CN(C)Cc1ccc(-c2ccccc2)cc1	–	–	–	–	·
CCCCNC(=S)NNC(=O)c1ccc2c(c1)OCO2	·	–	142	·	·
COc1ccc(OC)c(S(=O)(=O)N/N=C\c2ccc3c(c2)OCO3)c1	·	–	–	105	–
CO[C@H](CN(C)S(=O)(=O)c1ccc(Cl)cc1)[C@H](C)CN([C@@H](C)CO)S(=O)(=O)c1cccc(Cl)c1	–	–	–	·	–
Cc1nn(C)cc1NC(=O)C[C@H]1CC[C@@H]2[C@H](COc3ccc(NC(=O)NC(C)C)cc3C(=O)N2C)O1	–	–	33	–	–
COc1ccc2c3c(n(C)c2c1)[C@H](CO)N(C(C)=O)CC31CN(Cc2cccnc2)C1	·	–	·	·	·
C[C@@H]1CCCCO[C@H](CN(C)C(=O)c2ccncc2)[C@H](C)CN([C@H](C)CO)C(=O)c2cc(NC(=O)CCC(F)(F)F)ccc2O1	–	–	74	–	82
COc1ccc(NC(=O)N(C)C[C@@H]2OCCCC[C@@H](C)Oc3ccc(NC(=O)Nc4ccccc4)cc3C(=O)N([C@H](C)CO)C[C@@H]2C)cc1	–	–	39	–	–
CC(C)NC(=O)Nc1cccc2c1O[C@H](CN(C)C)[C@@H](C)CN([C@@H](C)CO)C2=O	–	–	–	–	–
Cc1noc(C)c1S(=O)(=O)Nc1ccc2c(c1)CC(=O)N([C@H](C)CO)C[C@H](C)[C@@H](CN(C)C(=O)Nc1cccc3ccccc13)O2	305.3	–	–	·	·
CCCNC(=O)N1C[C@H](C)[C@H](OC)CN(C)C(=O)c2ccc(NS(=O)(=O)CC(F)(F)F)cc2OC[C@H]1C	–	–	·	·	·
C[C@@H]1CCCCO[C@@H](CN(C)S(=O)(=O)c2ccccc2)[C@H](C)CN([C@@H](C)CO)C(=O)c2cc(NC(=O)c3ccncc3)ccc2O1	·	–	–	–	–
COCC(=O)N(C)C[C@@H]1Oc2ncc(C#Cc3ccc(OC)cc3)cc2C(=O)N([C@@H](C)CO)C[C@H]1C	–	–	67.8	–	–
COc1cccc(-c2ccc([C@H]3[C@H](CO)N4CCCCN(C(=O)c5ccc(F)cc5)C[C@@H]34)cc2)c1	–	–	37.0	–	–
C[C@H]1CCCCO[C@H](CN(C)C(=O)Cc2ccccc2)[C@@H](C)CN([C@@H](C)CO)C(=O)c2cc(N(C)C)ccc2O1	–	–	·	–	·
COCC(=O)N1CC2(C1)[C@@H](c1ccccc1)[C@@H](CO)N2Cc1ccccc1OC	–	–	–	·	·
C[C@@H](NC(=O)C[C@@H]1CC[C@@H]2[C@H](COC[C@H](O)CN2C(=O)Nc2ccccc2)O1)c1ccccc1	–	–	–	–	–
COc1ccccc1-c1cc(C(=O)NN)[nH]n1	–	-20	–	–	–
Nc1nonc1-n1nnc(C(=O)N/N=C/c2ccc(OCc3ccccc3)cc2)c1COc1ccc(F)cc1	–	–	–	–	–
SMILES	E-sel inducer	Ecoli rRNA inh	DENV2 CPE rescue	miR-122 sensor	Cneo AK release
O=C1C2CC=C(Cl)CC2C(=O)N1CCc1c[nH]c2ccccc12 (centres undefined)	·	-25.5	·	–	–
CCCCOc1ccc(C(=O)NCCOc2cccc(OC)c2)cc1	·	–	53.1	–	–
COc1ccccc1OCCNC(=O)c1ccccc1C	·	·	·	–	–
CC=Cc1ccc2n(c1=O)C[C@H]1[C@H](CO)[C@@H](C(=O)Nc3ccc(-c4ccccc4)cc3)[C@@H]2N1CC (mixture of isomers)	–	–	–	·	·
O=C1CC[C@@H](CN(Cc2ccccc2)Cc2cn[nH]c2-c2cc3ccccc3o2)N1	–	-24	–	·	–
N#C[C@H]1[C@H](c2ccccc2-c2ccccc2)[C@@H](CO)N1C(=O)Cc1ccncc1	–	–	–	·	·
COc1ccc(-c2ccc([C@@H]3[C@@H](C#N)N(C(=O)C4CCC4)[C@H]3CO)cc2)cc1	–	–	72.3	·	–
CO[C@H]1CN(C)C(=O)c2cc(NS(C)(=O)=O)ccc2OC[C@H](C)N(C(=O)CN(C)C)C[C@@H]1C	–	–	64	–	–
CS(=O)(=O)N1CCN(C(=O)c2cc(-c3cccnc3)nc3ccc(Cl)cc23)CC1	·	–	·	·	·
Cc1ccc2nc(N/N=C/c3ccco3)cc(C)c2c1	·	-20.1	–	·	–
N/C(=N\OC(=O)COc1cc(Cl)c(Cl)cc1Cl)c1ccncc1	74	–	–	·	·
COc1cccc(C#Cc2ccc([C@H]3[C@@H](CO)N4C(=O)CN(C(=O)c5ccncc5)C[C@@H]34)cc2)c1	–	–	–	·	·
CCC(=O)NC(=S)Nc1ccc(NC(=O)c2ccccc2[N+](=O)[O-])cc1	·	-22.5	–	–	–
N#C[C@@H]1N[C@H](CO)[C@H]1c1ccccc1	–	–	38	·	–
O=C(Nc1ccccc1F)N1C[C@@H]2[C@H](c3ccccc31)[C@H](CO)N2C(=O)c1ccccc1F	–	–	–	–	–
NC(=S)N/N=C/c1c(O)ccc2ccccc12	·	–	–	–	·
CO[C@H]1CN(C)C(=O)c2ccc(NS(=O)(=O)c3ccccc3)cc2OC[C@@H](C)NC[C@H]1C	–	–	–	–	–
Cc1noc(C)c1S(=O)(=O)N(C)C[C@H]1Oc2ccc(NC(=O)Nc3ccc4c(c3)OCO4)cc2C(=O)N([C@H](C)CO)C[C@@H]1C	·	–	·	·	·
CC(C)(C)Nc1c([N+](=O)[O-])c(=O)sc2ccccc12	·	–	–	–	–
CCCNC(=O)C[C@H]1C[C@H]2c3cc(NC(=O)Nc4ccc(OC)cc4)ccc3O[C@H]2[C@@H](CO)O1	–	–	–	–	90
COc1cc(OC)cc(-c2c(C#Cc3ccsc3)c3cc(-c4cc(OC)c(OC)c(OC)c4)ccc3n2C)c1	–	–	38	–	–
